# Assay results published in ChEMBL document CHEMBL1159071, “Discovery of 4-(5-methyloxazolo[4,5-b]pyridin-2-yl)-1,4-diazabicyclo[3.2.2]nonane (CP-810,123), a novel alpha 7 nicotinic acetylcholine receptor agonist for the treatment of cognitive disorders in schizophrenia: synthesis, SAR development, and in vivo efficacy in cognition models” (J Med Chem, 2010).
# Key:
# [1] = biological target: T1, 5-hydroxytryptamine receptor 3A (Mus musculus, UniProt P23979); test: Displacement of [3H]LY278584 from mouse 5HT3 receptor expressed in HEK293 cells; assay type: cell-based
# T1 sequence (P23979 whole entry): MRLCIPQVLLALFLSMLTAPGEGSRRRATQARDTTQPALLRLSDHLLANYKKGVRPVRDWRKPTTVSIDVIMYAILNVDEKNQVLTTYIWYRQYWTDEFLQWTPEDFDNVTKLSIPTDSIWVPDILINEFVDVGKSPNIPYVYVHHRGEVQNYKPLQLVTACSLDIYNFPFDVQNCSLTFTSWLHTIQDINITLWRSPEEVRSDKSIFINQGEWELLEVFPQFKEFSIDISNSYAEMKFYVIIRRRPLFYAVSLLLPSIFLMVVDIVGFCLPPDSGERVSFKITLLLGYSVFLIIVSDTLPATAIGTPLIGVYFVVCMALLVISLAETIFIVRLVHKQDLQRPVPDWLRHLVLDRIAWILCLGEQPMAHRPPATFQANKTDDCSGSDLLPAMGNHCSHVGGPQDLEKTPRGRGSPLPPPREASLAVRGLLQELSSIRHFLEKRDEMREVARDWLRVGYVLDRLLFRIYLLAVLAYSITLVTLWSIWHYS
# Outline: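 Mouse 5-HT3A in HEK293 cell homogenate, 20 mM Tris-HCl pH 7.4 with 154 mM NaCl. [3H]LY278584 1 nM final; nonspecific binding with 10 μM ICS205-930; 60 min at 37 °C, then filtration onto PEI-soaked GF/B. Ki by Cheng-Prusoff; mean of three six-point curves in triplicate in one assay; tropisetron standard.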
# [2] = Agonist activity at human alpha7 nAChR/mouse 5HT3 chimeric receptor expressed in SH-EP1 cells assessed as increase in intracellular calcium level; assay type: functional, cell-based
# Outline: (§1)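 α7-5HT3 chimera stably in SH-EP1 cells grown to confluence; loaded with Calcium Green 1 AM (2 μM final) 60 min at 37 °C. Compound added directly; calcium rise read by FLIPR (excitation 488 nm, emission >525 nm).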
# [3] = Selectivity for rat alpha7 nicotinic acetylcholine receptor over mouse 5HT3 receptor
# [4] = Agonist activity at human alpha7 nAChR/mouse 5HT3 chimeric receptor expressed in SH-EP1 cells assessed as increase in intracellular calcium level relative to 100 uM nicotine; assay type: functional; outline: as §1
# [5] = biological target: Neuronal acetylcholine receptor subunit alpha-7 (Rattus norvegicus, UniProt Q05941); test: Displacement of [125I]BTX from rat alpha7 nicotinic acetylcholine receptor expressed in GH4C1 cells; assay type: cell-based, GH4-C1
# Outline: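 GH4C1 membranes (20 mM HEPES, 118 mM NaCl, 4.5 mM KCl, 2.5 mM CaCl2, 1.2 mM MgSO4, pH 7.5) incubated 2 h at 37 °C with [125I]α-bungarotoxin 0.4 nM final. Nonspecific binding with 1 μM methyllycaconitine; filtration onto PEI-treated GF/B filters. Ki = IC50/(1+[L]/KD); six-point curves in triplicate; geometric mean with 95% CI.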
# [6] = biological target: Voltage-gated inwardly rectifying potassium channel KCNH2 (Homo sapiens, UniProt Q12809)
# CHO = test: Toxicity in CHO cells assessed as induction of DNA fragments by in vitro micronucleus assay; assay type: cell-based, Cricetulus griseus; settings: chinese hamster
# [7] = biological target: T2, 5-hydroxytryptamine receptor 3A (Homo sapiens, UniProt P46098); test: […] at human 5HT3 receptor expressed in human skin epithelial cells assessed as stimulation of calcium flux by FLIPR assay; assay type: functional, cell-based, Epithelial cell
# T2 sequence (P46098 whole entry): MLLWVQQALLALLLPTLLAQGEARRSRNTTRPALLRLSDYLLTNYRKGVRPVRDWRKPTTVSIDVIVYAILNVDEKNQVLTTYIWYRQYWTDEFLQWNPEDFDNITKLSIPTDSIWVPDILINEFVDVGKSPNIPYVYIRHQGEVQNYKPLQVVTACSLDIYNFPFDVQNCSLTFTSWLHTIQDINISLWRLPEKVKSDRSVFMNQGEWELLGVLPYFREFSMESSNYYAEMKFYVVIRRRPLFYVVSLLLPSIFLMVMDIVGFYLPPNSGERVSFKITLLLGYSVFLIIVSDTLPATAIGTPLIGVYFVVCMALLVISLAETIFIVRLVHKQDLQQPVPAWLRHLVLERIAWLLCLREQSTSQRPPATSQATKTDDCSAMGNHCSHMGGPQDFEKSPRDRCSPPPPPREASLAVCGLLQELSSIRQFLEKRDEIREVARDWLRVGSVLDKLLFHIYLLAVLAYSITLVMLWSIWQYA
# Outline: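 Human 5-HT3A stably in human skin epithelial cells, plated 15 000 cells/well 2 days ahead; loaded 1 h at 37 °C with Fluo-4 (8 μM final), washed into HBSS with 20 mM Tris-HEPES, 1 μM atropine, 4 mM Ca2+, pH 7.4. Compound added 2 min, then 5-HT challenge (250 nM final) 2 min; FLIPR calcium read.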
# [8] = biological target: Neuronal acetylcholine receptor subunit alpha-7 (Rattus norvegicus) (UniProt Q05941); test: Agonist activity at rat alpha7 nicotinic acetylcholine receptor expressed in Xenopus oocytes assessed as stimulation of channel currents at 32 uM at holding potential of -60/-90 mV by electrophysiology method relative to 50 uM nicotine; assay type: functional, cell-based; settings: Oocyte
# Outline: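 Xenopus oocytes defolliculated with collagenase (1.3 mg/mL, 3 h), injected with 10-50 ng rat α7 cRNA, kept in Barth's saline up to 2 weeks. Voltage clamp at -60 or -90 mV; current evoked by compound at 32 μM given as % of the 50 μM nicotine response (set to 100%).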
# [9] = biological target: Neuronal acetylcholine receptor; alpha3/beta4 (Homo sapiens, UniProt P30926+P32297); test: Displacement of [3H]epibatidine from alpha3beta4 nAChR expressed in IMR32 cells; assay type: cell-based, IMR-32
# Outline: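 Alpha3β4 binding in IMR32 cells with [3H]epibatidine radioligand. Six-point concentration-response curve run in triplicate and averaged.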
# Voltage-gated inwardly rectifying potassium channel KCNH2, sequence (Q12809 whole entry, the tested form may be a part): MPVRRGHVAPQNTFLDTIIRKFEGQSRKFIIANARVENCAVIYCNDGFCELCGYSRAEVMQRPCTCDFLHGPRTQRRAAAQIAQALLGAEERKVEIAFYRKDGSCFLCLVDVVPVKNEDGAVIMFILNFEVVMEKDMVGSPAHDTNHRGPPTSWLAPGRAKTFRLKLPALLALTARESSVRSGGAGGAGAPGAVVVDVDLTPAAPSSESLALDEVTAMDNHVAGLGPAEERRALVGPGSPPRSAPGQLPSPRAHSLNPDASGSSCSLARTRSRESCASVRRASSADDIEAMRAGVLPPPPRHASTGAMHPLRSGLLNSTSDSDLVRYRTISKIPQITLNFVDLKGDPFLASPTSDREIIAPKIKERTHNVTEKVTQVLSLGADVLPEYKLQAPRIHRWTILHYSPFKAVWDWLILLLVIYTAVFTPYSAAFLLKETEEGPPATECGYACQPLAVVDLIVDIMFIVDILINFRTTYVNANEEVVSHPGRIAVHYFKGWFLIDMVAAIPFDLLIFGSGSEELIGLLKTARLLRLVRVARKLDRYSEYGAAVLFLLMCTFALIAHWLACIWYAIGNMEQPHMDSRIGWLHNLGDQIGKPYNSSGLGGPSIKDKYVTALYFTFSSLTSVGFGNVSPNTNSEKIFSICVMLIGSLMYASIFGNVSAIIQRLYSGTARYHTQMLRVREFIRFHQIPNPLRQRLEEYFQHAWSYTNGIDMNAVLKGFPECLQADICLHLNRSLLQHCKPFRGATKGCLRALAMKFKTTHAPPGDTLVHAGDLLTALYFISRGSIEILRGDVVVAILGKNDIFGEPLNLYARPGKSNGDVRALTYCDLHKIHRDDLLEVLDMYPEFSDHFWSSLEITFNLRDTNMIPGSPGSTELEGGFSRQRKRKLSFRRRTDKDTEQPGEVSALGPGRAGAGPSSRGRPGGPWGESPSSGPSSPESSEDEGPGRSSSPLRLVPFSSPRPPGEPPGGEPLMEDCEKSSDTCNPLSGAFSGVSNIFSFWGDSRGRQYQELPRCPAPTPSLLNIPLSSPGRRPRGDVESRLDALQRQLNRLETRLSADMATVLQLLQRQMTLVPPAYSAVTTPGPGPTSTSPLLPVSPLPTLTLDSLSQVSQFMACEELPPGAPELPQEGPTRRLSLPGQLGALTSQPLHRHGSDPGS
# Neuronal acetylcholine receptor subunit alpha-7, sequence (Q05941 whole entry): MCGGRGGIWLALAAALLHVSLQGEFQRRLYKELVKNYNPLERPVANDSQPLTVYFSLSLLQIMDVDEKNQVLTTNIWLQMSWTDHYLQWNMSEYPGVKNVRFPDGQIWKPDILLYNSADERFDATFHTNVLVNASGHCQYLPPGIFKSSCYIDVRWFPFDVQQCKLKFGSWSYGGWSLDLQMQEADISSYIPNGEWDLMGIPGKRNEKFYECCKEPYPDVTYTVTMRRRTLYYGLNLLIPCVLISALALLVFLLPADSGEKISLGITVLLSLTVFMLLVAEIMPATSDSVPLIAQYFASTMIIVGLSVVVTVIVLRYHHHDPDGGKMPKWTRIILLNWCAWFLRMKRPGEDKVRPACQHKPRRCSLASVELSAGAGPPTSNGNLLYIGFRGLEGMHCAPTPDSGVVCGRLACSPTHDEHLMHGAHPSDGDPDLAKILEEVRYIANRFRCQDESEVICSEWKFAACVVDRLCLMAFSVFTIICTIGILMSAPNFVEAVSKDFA
# Neuronal acetylcholine receptor subunit alpha-7 (Rattus norvegicus), sequence (Q05941 whole entry): as above
# Neuronal acetylcholine receptor; alpha3/beta4, sequence (P30926 whole entry): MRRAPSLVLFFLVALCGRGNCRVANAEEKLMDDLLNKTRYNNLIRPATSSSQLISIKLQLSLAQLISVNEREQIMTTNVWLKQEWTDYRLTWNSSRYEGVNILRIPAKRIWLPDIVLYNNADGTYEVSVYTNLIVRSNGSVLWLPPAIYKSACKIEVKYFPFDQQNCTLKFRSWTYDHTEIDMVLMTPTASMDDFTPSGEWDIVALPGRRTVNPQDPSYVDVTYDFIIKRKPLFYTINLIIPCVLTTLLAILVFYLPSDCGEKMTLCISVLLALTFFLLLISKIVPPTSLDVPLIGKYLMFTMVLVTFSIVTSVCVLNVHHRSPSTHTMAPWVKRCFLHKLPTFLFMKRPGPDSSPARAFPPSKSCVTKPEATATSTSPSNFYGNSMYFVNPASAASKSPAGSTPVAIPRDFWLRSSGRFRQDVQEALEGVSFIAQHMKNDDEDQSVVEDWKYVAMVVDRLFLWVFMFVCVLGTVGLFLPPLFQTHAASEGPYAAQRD
# Neuronal acetylcholine receptor; alpha3/beta4, sequence (P32297 whole entry): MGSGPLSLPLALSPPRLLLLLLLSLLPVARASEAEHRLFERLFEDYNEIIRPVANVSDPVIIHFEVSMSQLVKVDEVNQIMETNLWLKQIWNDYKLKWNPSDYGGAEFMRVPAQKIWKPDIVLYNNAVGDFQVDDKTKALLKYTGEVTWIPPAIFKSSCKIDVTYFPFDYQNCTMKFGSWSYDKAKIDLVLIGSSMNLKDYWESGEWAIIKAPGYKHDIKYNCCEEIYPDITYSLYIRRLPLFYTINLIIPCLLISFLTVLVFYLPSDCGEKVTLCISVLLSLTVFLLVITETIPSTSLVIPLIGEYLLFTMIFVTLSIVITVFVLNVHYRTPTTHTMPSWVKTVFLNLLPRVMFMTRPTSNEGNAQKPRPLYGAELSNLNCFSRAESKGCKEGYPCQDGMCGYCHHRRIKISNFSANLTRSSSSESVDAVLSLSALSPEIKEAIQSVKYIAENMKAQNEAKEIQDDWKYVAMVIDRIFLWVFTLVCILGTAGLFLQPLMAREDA
Compound,Ki [1] [nM],EC50 [2] [nM],Ratio Ki [3],Efficacy [4] [%],Ki [5] [nM],IC50 [6] [nM],Activity (CHO),IC50 [7] [nM],Activity [8] [%],IC50 [9] [nM]
c1ccc(-c2ccc3oc(N4CCN5CCC4CC5)nc3n2)cc1,> 3580,320,3,71,3.22,,,,,
c1ccc(Oc2cnc3nc(N4CCN5CCC4CC5)oc3c2)cc1,1960,620,,75,4.16,,,,,
CCc1cnc2nc(N3CCN4CCC3CC4)oc2c1,> 5260,300,,53,22.5,,,,,
Brc1cnc2nc(N3CCN4CCC3CC4)oc2c1,926,240,,64,2.08,2300,Toxic,779,,
c1cc2nc(N3CCN4CCC3CC4)oc2cn1,162,,,,309,,,,186,
c1cc2oc(N3CCN4CCC3CC4)nc2nc1C1CCCC1,> 5290,525,,54,5.3,,,,,
Cc1nc2nc(N3CCN4CCC3CC4)oc2cc1Cl,244,160,,58,3.19,16200,Non-toxic,70,,
O=c1c(Br)ccc2n1C[C@@H]1CNC[C@H]2C1,,,,,,,,,,15.6
Clc1cnc2oc(N3CCN4CCC3CC4)nc2c1,,227,,62,2.59,,,,,
Cc1ccc2nc(N3CCN4CCC3CC4)oc2c1,< 17,,,,17.9,,,,197,
c1cnc2oc(N3CCN4CCC3CC4)nc2c1,92,,,,40.6,,,,182,
c1ncc(-c2cnc3nc(N4CCN5CCC4CC5)oc3c2)cn1,> 7140,,,,60,,,,,
Cc1ccc2nc(N3CCN4CCC3CC4)oc2n1,126,1200,,59,88.6,,,,,
c1ccc(-c2cnc3oc(N4CCN5CCC4CC5)nc3c2)cc1,3670,264,,69,2.31,,,,,
Brc1ccc2oc(N3CCN4CCC3CC4)nc2c1,< 17,,,,2.15,,,,78,
Fc1cnc2nc(N3CCN4CCC3CC4)oc2c1,6200,213,,64,17.2,8700,Toxic,2480,,
Cc1ccc2oc(N3CCN4CCC3CC4)nc2c1,3.4,,,,33.6,,,,287,
c1cc2oc(N3CCN4CCC3CC4)nc2nc1N1CCCC1,6340,470,,67,1.91,,,,,
c1cncc(-c2cnc3nc(N4CCN5CCC4CC5)oc3c2)c1,> 5350,430,,70,119,,,,,

Compound,Ki [1] [nM],EC50 [2] [nM],Ratio Ki [3],Efficacy [4] [%],Ki [5] [nM],IC50 [6] [nM],Activity (CHO),IC50 [7] [nM],Activity [8] [%],IC50 [9] [nM]
Fc1ccccc1-c1ccc2oc(N3CCN4CCC3CC4)nc2n1,> 3770,160,,73,3.45,2800,Non-toxic,> 7310,,
c1cc2oc(N3CCN4CCC3CC4)nc2nc1N1CCCCC1,1140,1900,,30,67.1,,,,,
Fc1ccc2oc(N3CCN4CCC3CC4)nc2c1,3.9,,,,20.7,,,,315,
c1ccc(-c2cnc3nc(N4CCN5CCC4CC5)oc3c2)cc1,2120,320,,71,7.04,,,,,
CC(C)c1ccc2oc(N3CCN4CCC3CC4)nc2n1,> 5290,580,,68,9.05,,,,,
CCc1ccc2oc(N3CCN4CCC3CC4)nc2n1,> 5260,100,,34,18.7,,Non-toxic,3310,,
c1cnc2nc(N3CCN4CCC3CC4)oc2c1,579,,,,30.3,,,,220,
Clc1cnc2nc(N3CCN4CCC3CC4)oc2c1,1370,160,,83,1,,,484,,
c1cc(-c2cnc3nc(N4CCN5CCC4CC5)oc3c2)n[nH]1,> 5260,390,,68,23,,,,,
N#Cc1cnc2nc(N3CCN4CCC3CC4)oc2c1,> 5290,510,,58,6.2,,,,,
O=C(Oc1ccccc1)N1CCN2CCC1CC2,3990,,,,,,,,,
COc1ccc2oc(N3CCN4CCC3CC4)nc2n1,141,1000,,56,24.9,,,,,
CCC(C)c1cnc2nc(N3CCN4CCC3CC4)oc2c1 (stereo unspecified),,,,,> 1000,,,,,
c1ccc(Oc2ccc3oc(N4CCN5CCC4CC5)nc3n2)cc1,6830,380,,63,17.3,,,,,
c1ccc2oc(N3CCN4CCC3CC4)nc2c1,13,,,,22.5,,,,183,
Cc1cnc2nc(N3CCN4CCC3CC4)oc2c1,3390,1020,,55,6.66,,,,,
Cc1nc2nc(N3CCN4CCC3CC4)oc2cc1F,547,2100,,36,15.3,,,,,
c1cc2oc(N3CCN4CCC3CC4)nc2cn1,2120,,,,312,,,,156,
Clc1ccc2oc(N3CCN4CCC3CC4)nc2c1,1.2,,,,1.92,,,,122,
